Calls of active or inactive are those of the source. The calls are words filed in the database; no cut-off is given here.
Key:
A2780 [1] = experiment: Ratio of IC50 for MMR-deficient human A2780/CP70 cells to IC50 for human A2780 cells in presence of MGMT inactivator PaTrin2; type: functional
A2780/CP70 [2] = experiment: (§1) Chemoseinsitizatioin of MMR-deficieint humain A2780/CP70 cells after 5 days by MTT assay in preseince of MGMT iinactivator PaTriin2; type: functional, cell-based; details: Homo sapiens
Method in brief: (§2)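 Cells plated at 1×10^3 per well and left overnight at 37 °C in 5% CO2 to adhere. Medium was then replaced with fresh medium holding compound (0 controls to 250 µM; DMSO stock, final DMSO <0.1% v/v) plus 10 µM PaTrin2 to inactivate MGMT. Survival was read by MTT after 5 days at 37 °C.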

A2780 [3] = experiment: Ratio of IC50 for human A2780 cells to IC50 for human A2780 cells in presence of MGMT inactivator PaTrin2; type: functional
A2780/CP70 [4] = experiment: (§3) Chemosensitization of MMR-deficient human A2780/CP70 cells after 5 days by MTT assay; type: functional, cell-based
A2780 [5] = experiment: Chemosensitization of human A2780 cells after 5 days by MTT assay; type: functional, cell-based; details: A2780, 120 h
A2780 [6] = experiment: Chemosensitization of human A2780 cells after 5 days by MTT assay in presence of MGMT inactivator PaTrin2; type: functional, cell-based; details: A2780, 120 h; method in brief: as §2
SNB-19 [7] = experiment: Chemosensitization of MGMT-deficient human SNB19 cells after 5 days by MTT assay; type: functional, cell-based; details: SNB-19, 120 h, in the assay text read “Cyquant assay” for “MTT assay”
[8] = as §1; type: functional, cell-based; details: Homo sapiens, A2780/CP70, 120 h; method in brief: as §2
SNB-19 [9] = experiment: Chemosensitization of human SNB19 cells expressing MGMT after 5 days by MTT assay; type: functional, cell-based; details: SNB-19, 120 h, in the assay text read “Cyquant assay” for “MTT assay”
[10] = Half life of the compound at pH 7.4; type: physicochemical
A2058 [11] = experiment: Chemosensitization of human A2058 cells after 5 days by MTT assay; type: functional, cell-based; details: A2058, 120 h, in the assay text read “Cyquant assay” for “MTT assay”
[12] = as §3; type: functional, cell-based; details: A2780/CP70, 120 h
HCT-116 [13] = experiment: Chemosensitization of human HCT116 cells expressing p53 after 5 days by MTT assay; type: functional, cell-based; details: HCT-116, 120 h
Method in brief: (§4)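 Cells were seeded at 1×10^3 per well and incubated overnight (37 °C, 5% CO2) to attach, then given fresh medium with compound at 0 (control) to 250 µM. Compounds were dissolved in DMSO, final DMSO <0.1% v/v, with no PaTrin2. MTT survival was measured after 5 days at 37 °C. Isogenic HCT116 p53+/+ and p53−/− pair used.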

HCT-116 [14] = experiment: Ratio of IC50 for human HCT116 cells expressing p53 to IC50 for p53-deficient human HCT116 cells; type: functional
HCT-116 [15] = experiment: Chemosensitization of p53-deficient human HCT116 cells after 5 days by MTT assay; type: functional, cell-based; details: HCT-116, 120 h; method in brief: as §4
A2058 [16] = experiment: Ratio of temozolomide IC50 to compound IC50 for human A2058 cells; type: functional

Compound	Ratio IC50 (A2780 [1])	Activity (A2780/CP70 [2])	Ratio IC50 (A2780 [3])	Activity (A2780/CP70 [4])	IC50 (A2780 [5]) [µM]	IC50 (A2780 [6]) [µM]	IC50 (SNB-19 [7]) [µM]	IC50 [8] [µM]	IC50 (SNB-19 [9]) [µM]	half-life [10] [h]	IC50 (A2058 [11]) [µM]	IC50 [12] [µM]	IC50 (HCT-116 [13]) [µM]	Ratio IC50 (HCT-116 [14])	IC50 (HCT-116 [15]) [µM]	Ratio IC50 (A2058 [16])
Cc1ccc(N(C)CCn2nnc3c(C(N)=O)ncn3c2=O)cc1[N+](=O)[O-]	2.8	Active	1.1	Active	22											
Cn1nnc2c(C(N)=O)ncn2c1=O [TEMOZOLOMIDE]	>27		>30		> 250	8.5	37	231	> 250	1.24	35.5	> 250				
CC(C)(C)OC(=O)N(CCn1nnc2c(C(N)=O)ncn2c1=O)c1ccc(Cl)cc1	2.8	Active	1.1	Active	22											
Cc1ccc(N(CCn2nnc3c(C(N)=O)ncn3c2=O)CCn2nnc3c(C(N)=O)ncn3c2=O)cc1	5	Active	0.5	Active	1								6.2	1.4	4.4	
CN(CCn1nnc2c(C(N)=O)ncn2c1=O)c1ccccc1	2.8	Active	1.1	Active	22											
COc1ccc(N(CCn2nnc3c(C(N)=O)ncn3c2=O)CCn2nnc3c(C(N)=O)ncn3c2=O)cc1	5	Active	0.5	Active	1		6.6		7		2.5		7.6	0.8	9.9	10
COc1ccc(N(C)CCn2nnc3c(C(N)=O)ncn3c2=O)c([N+](=O)[O-])c1	2.8	Active	1.1	Active	22											
CN(CCn1nnc2c(C(N)=O)ncn2c1=O)c1ccc(Cl)cc1	2.8	Active	1.1	Active	22								55	1.5	35.8	
COc1ccc(N(CCn2nnc3c(C(N)=O)ncn3c2=O)CCn2nnc3c(C(N)=O)ncn3c2=O)c([N+](=O)[O-])c1	5	Active	0.5	Active	1											
CN(CCn1nnc2c(C(N)=O)ncn2c1=O)c1ccc([N+](=O)[O-])cc1	2.8	Active	1.1	Active	22											
CN(CCn1nnc2c(C(N)=O)ncn2c1=O)c1ccc(F)cc1	2.8	Active	1.1	Active	22											
NC(=O)c1ncn2c(=O)n(CCN(CCn3nnc4c(C(N)=O)ncn4c3=O)c3ccccc3)nnc12	5	Active	0.5	Active	1								5.5	1.1	4.8	
NC(=O)c1ncn2c(=O)n(CCNc3ccc(Cl)cc3)nnc12	2.8	Active	1.1	Active	22		77		> 100		> 100		13.2	1.4	9.5	
Cc1ccc(N(C)CCn2nnc3c(C(N)=O)ncn3c2=O)cc1	2.8	Active	1.1	Active	22											
NC(=O)c1ncn2c(=O)n(CCN(CCn3nnc4c(C(N)=O)ncn4c3=O)c3ccc(F)cc3)nnc12	5	Active	0.5	Active	1		11		12		5.5		28	1.6	17	10
NC(=O)c1ncn2c(=O)n(CCN(CCn3nnc4c(C(N)=O)ncn4c3=O)c3ccc(Cl)cc3)nnc12	5	Active	0.5	Active	1											
NC(=O)c1ncn2c(=O)n(CCCl)nnc12 [MITOZOLOMIDE]													60	3.4	17.9	

Source: ChEMBL document CHEMBL2417419, “Synthesis and quantitative structure-activity relationship of imidazotetrazine prodrugs with activity independent of O6-methylguanine-DNA-methyltransferase, DNA mismatch repair, and p53” (J Med Chem, 2013)
